Data as given in ChEMBL document CHEMBL1127497, “Studies on antiulcer drugs. 7. 2-Guanidino-4-pyridylthiazoles as histamine H2-receptor antagonists with potent gastroprotective effects against nonsteroidal antiinflammatory drug-induced injury” (J Med Chem, 1994).

Legend:
[1] = molecular target: Histamine H2 receptor (Cavia porcellus) (UniProt P47747); experiment: H2 receptor antagonistic activity against histamine stimulated chronotropic response in isolated guinea pig right atrium at 1x10E-6 g/mL.; format: functional, tissue-based; conditions: Cardiac atrium
In short: (§1)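 Guinea pig atrial strip under 0.3–0.6 g tension in Tyrode solution, 30 °C, gassed with 95% O2-5% CO2. Beating rate recorded. Histamine HCl 1 × 10-6 g/mL given; after washout, test compound added (single-concentration screen 1 × 10-6 g/mL) and histamine response compared before and 30 min after dosing. IC50 from three doses by probit analysis, three atria per dose.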

[2] = tested on: Rattus norvegicus; experiment: Inhibition of aspirin induced gastric lesions in rats after peroral dose of 32 mg/kg; format: functional; conditions: Stomach, route oral
In short: (§2)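 Male SD rats (~200 g), fasted 24 h. Test compound given orally in 0.1% MC, then aspirin 200 mg/kg in 0.2 N HCl/0.1% MC (10 mL/kg) orally 30 min later. Rats killed 1 h after aspirin. Ulcer index is the summed lesion length (mm); % inhibition is relative to controls. Seven rats per group for screening; ED50 by probit from three doses, ten rats per dose.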

[3] = tested on: Rattus norvegicus; experiment: Inhibition of histamine stimulated gastric acid secretion in lumen perfused anaesthetized rats after 1 mg/kg intravenous dose; format: functional; conditions: Stomach
In short: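 Male SD rats (~250 g), fasted 24 h, urethane 1.25 g/kg ip. Stomach lumen perfused with saline; perfusate titrated with 25 mM NaOH. Histamine infused iv at 3 mg/kg/h. At plateau, compound given iv at 1 mg/kg. Result expressed as maximal inhibition of acid output; n = 2.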

[4] = tested on: Canis familiaris; experiment: Evaluated against tetragastrin stimulated gastric acid secretion in conscious Hiedenhain-pouch dogs at a dose of 0.32 mg/kg, po; format: functional; conditions: Canis lupus familiaris, Stomach
In short: (§3)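 Beagle Heidenhain-pouch dogs, 8–13 kg, oral dosing. Acid concentration titrated to pH 7 with 0.1 N NaOH; total acid output is volume × concentration. Change is relative to predosing output. ED50 by probit from three or four doses, three or four dogs per dose.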

[5] = tested on: Canis familiaris; experiment: Effective dose against tetragastrin stimulated gastric acid secretion in conscious Hiedenhain-pouch dogs after peroral administration; format: functional; conditions: Canis lupus familiaris, Stomach, po; in short: as §3
[6] = tested on: Rattus norvegicus; experiment: Effective dose against indomethacin induced gastric lesions in rats after peroral administration; format: functional; conditions: Stomach, po
In short: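 Male SD rats (~200 g), fasted 24 h, dosed orally with test compound in 0.1% MC, ten per group. Indomethacin 5 mg/kg in 0.1% MC given orally 30 min later, then 0.35 N HCl (5 mL/kg) orally after 1 h. Killed 1 h after that. Ulcer index is the summed lesion length. ED50 by probit from three doses.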

[7] = tested on: Rattus norvegicus; experiment: Effect on gastric mucosal blood flow 15 minutes before dosing of HCl and aspirin after drug dosing at 32 mg/kg intragastrically; format: functional, Gastric mucosa; conditions: route intragastric
In short: (§4)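 Male rats, five per group, test drug suspended in 0.1% MC given intragastrically. Aspirin 200 mg/kg in 0.2 N HCl/0.1% MC (0.2 mL) given ig 15 min later. […] Reported as mean ± SEM and % of initial.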

[8] = tested on: Rattus norvegicus; experiment: Effect on gastric mucosal blood flow 30 minutes after administration of HCl and aspirin after drug dosing at 10 mg/kg intragastrically; format: functional, Gastric mucosa; conditions: route intragastric; in short: as §4
[9] = tested on: Rattus norvegicus; experiment: Effect on gastric mucosal blood flow 30 minutes after administration of HCl and aspirin after drug dosing at 32 mg/kg intragastrically; format: functional, Gastric mucosa; conditions: route intragastric; in short: as §4
[10] = tested on: Rattus norvegicus; experiment: Effect on gastric mucosal blood flow 60 minutes after administration of HCl and aspirin after drug dosing at 10 mg/kg intragastrically; format: functional, Gastric mucosa; conditions: route intragastric; in short: as §4
[11] = tested on: Rattus norvegicus; experiment: Effect on gastric mucosal blood flow 60 minutes after administration of HCl and aspirin after drug dosing at 32 mg/kg intragastrically; format: functional, Gastric mucosa; conditions: route intragastric; in short: as §4
[12] = tested on: Rattus norvegicus; experiment: Effect on gastric mucosal blood flow at basal value which is 15 minutes before dosing of drugs at 10 mg/kg intragastrically; format: functional, Gastric mucosa; conditions: route intragastric; in short: as §4
[13] = tested on: Rattus norvegicus; experiment: Effect on gastric mucosal blood flow 15 minutes before dosing of HCl and aspirin after drug dosing at 10 mg/kg intragastrically; format: functional, Gastric mucosa; conditions: route intragastric; in short: as §4
[14] = tested on: Rattus norvegicus; experiment: Effective dose against aspirin induced gastric lesions in rats after peroral administration; format: functional; conditions: Stomach, po; in short: as §2
[15] = tested on: Rattus norvegicus; experiment: Effect on gastric mucosal blood flow at basal value which is 15 minutes before dosing of drugs at 32 mg/kg intragastrically; format: functional, Gastric mucosa; conditions: route intragastric; in short: as §4
[16] = tested on: Rattus norvegicus; experiment: Evaluated for inhibition of basal gastric acid secretion in pyolus-ligated rats after intraduodenal administration; conditions: Stomach, id
[17] = molecular target: Histamine H2 receptor (Cavia porcellus, UniProt P47747); experiment: Compound was tested for H2 receptor antagonistic activity against histamine stimulated chronotropic response in isolated guinea pig right atrium; format: functional, tissue-based, Cardiac atrium; in short: as §1
Histamine H2 receptor, sequence (P47747 whole entry): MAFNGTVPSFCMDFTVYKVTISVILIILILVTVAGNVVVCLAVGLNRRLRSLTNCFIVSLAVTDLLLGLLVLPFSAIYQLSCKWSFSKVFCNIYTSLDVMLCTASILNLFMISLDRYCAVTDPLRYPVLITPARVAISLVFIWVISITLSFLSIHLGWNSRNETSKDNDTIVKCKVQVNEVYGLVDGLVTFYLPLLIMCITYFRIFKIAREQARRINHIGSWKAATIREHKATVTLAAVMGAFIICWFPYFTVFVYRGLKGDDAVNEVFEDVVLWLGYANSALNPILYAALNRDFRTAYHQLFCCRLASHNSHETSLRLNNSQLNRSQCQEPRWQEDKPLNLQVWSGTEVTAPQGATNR

Histamine H2 receptor (Cavia porcellus), sequence (P47747 whole entry): as above

SMILES	inhibition [1] [%]	inhibition in vivo at 32 mg/kg [2] [%]	inhibition in vivo at 1 mg/kg [3] [%]	also measured
C/N=C(\NC#N)NCc1cccc(-c2csc(N=C(N)N)n2)n1	43	37	15	
CC(=O)NCCc1cccc(-c2csc(N=C(N)N)n2)n1	3	31	58	
N=C(N)Nc1nc(-c2cccc(CNC(=O)C3CCCCC3)n2)cs1	23	62	23	
N=C(N)Nc1nc(-c2ccc(CC(=N)NS(N)(=O)=O)o2)cs1	84	49	99	inhibition in vivo at 0.32 mg/kg [4]: 92%
N=C(N)Nc1nc(-c2cccc(CNC(=O)CSCc3ccco3)n2)cs1	76	49	16	
NC(N)=Nc1nc(CSCC/C(N)=N/S(N)(=O)=O)cs1 [FAMOTIDINE]	87	22	96	inhibition in vivo at 0.32 mg/kg [4]: 96%; ED50 [5]: 0.042 mg/kg; ED50 [6]: > 100 mg/kg; Flow rate [7]: 60.5 ml min-1 100g-1; Flow rate [8]: 62.5 ml min-1 100g-1; Flow rate [9]: 46.9 ml min-1 100g-1; Flow rate [10]: 50.5 ml min-1 100g-1; Flow rate [11]: 43.4 ml min-1 100g-1; Flow rate [12]: 68.6 ml min-1 100g-1; Flow rate [13]: 73 ml min-1 100g-1; ED50 [14]: > 100 mg/kg; Flow rate [15]: 58.4 ml min-1 100g-1; ED50 [16]: 3.5 mg/kg
N=C(N)Nc1nc(-c2cccc(CNC=O)n2)cs1	46	57	83	
CS(=O)(=O)NCc1cccc(-c2csc(N=C(N)N)n2)n1	50	60	46	
NC(N)=Nc1nc(CSCCC(N)=NS(N)(=O)=O)cs1 [FAMOTIDINE]				IC50 [17]: 300 nM
CSCC(=O)NCc1cccc(-c2csc(N=C(N)N)n2)n1	37	80	4	
CCNC(=O)NCc1cccc(-c2csc(N=C(N)N)n2)n1	52	34	91	
CC(=O)NCc1cncc(-c2csc(N=C(N)N)n2)c1	22	42	10	
N=C(N)Nc1nc(-c2cccc(CNC(=O)C3CC3)n2)cs1	60	62	91	inhibition in vivo at 0.32 mg/kg [4]: 48%
CCS(=O)(=O)N/C=N\Cc1cccc(-c2csc(N=C(N)N)n2)n1	4	1	-18	
CC(C)(C)C(=O)NCc1cccc(-c2csc(N=C(N)N)n2)n1		58	22	
N=C(N)Nc1nc(-c2cccc(CNC(=O)C3CCC(=O)CC3)n2)cs1	2	62	37	
N=C(N)Nc1nc(-c2cccc(CNC(N)=O)n2)cs1	100	34	98	inhibition in vivo at 0.32 mg/kg [4]: 78%

SMILES	inhibition [1] [%]	inhibition in vivo at 32 mg/kg [2] [%]	inhibition in vivo at 1 mg/kg [3] [%]	also measured
CCC(=O)NCc1cccc(-c2csc(N=C(N)N)n2)n1	72	70	81	inhibition in vivo at 0.32 mg/kg [4]: 50%
CC(=O)Nc1cccc(-c2csc(N=C(N)N)n2)n1		43	16	
N=C(N)Nc1nc(-c2cccc(CNC(=O)C3CCCC3)n2)cs1	32	92	67	inhibition in vivo at 0.32 mg/kg [4]: 22%
N=C(N)Nc1nc(-c2cccc(CNC(=O)C(F)(F)F)n2)cs1	72	43	43	
C/N=C(/NCc1cccc(-c2csc(N=C(N)N)n2)n1)NS(C)(=O)=O	29	10	24	
N=C(N)Nc1nc(-c2cccc(CNC(=O)C3CCCCCC3)n2)cs1	13	93	43	inhibition in vivo at 0.32 mg/kg [4]: 67%
CC(=O)NCc1cc(-c2csc(N=C(N)N)n2)ccn1		42	40	
CNC(=O)NCc1cccc(-c2csc(N=C(N)N)n2)n1	86	57	79	
CN/C(=C\[N+](=O)[O-])NCc1cccc(-c2csc(N=C(N)N)n2)n1	-14	-27	18	
CC(C)C(=O)NCc1cccc(-c2csc(N=C(N)N)n2)n1	62	65	21	
CCCC(=O)NCc1cccc(-c2csc(N=C(N)N)n2)n1	25	56	71	
N=C(N)Nc1nc(-c2cccc(CNC(=O)C3CCCO3)n2)cs1 (stereo not given)	7	66	6	
CCCNC(=O)NCc1cccc(-c2csc(N=C(N)N)n2)n1	82	42	90	
N=C(N)Nc1nc(-c2cccc(CNC(=O)C3CCOC3)n2)cs1 (stereo not given)	32	42	51	
N=C(N)Nc1nc(-c2cccc(CNC(=O)c3ccco3)n2)cs1	13	69	34	
N=C(N)Nc1nc(-c2cccc(CNC(=O)C3CCC3)n2)cs1	2	82	61	
N=C(N)Nc1nc(-c2cccc(CC(=N)NS(N)(=O)=O)n2)cs1		16	42	
